Results reported in ChEMBL document CHEMBL4393654, “Discovery and Early Clinical Development of an Inhibitor of 5-Lipoxygenase Activating Protein (AZD5718) for Treatment of Coronary Artery Disease” (J Med Chem, 2019).
Each block holds one molecule with its values, some of them ahead of it. Calls of active or inactive are those of the source. No cut-off for these calls is given here.

Key:
[1] = Volume of distribution at steady state in rat at 2 umol/kg, iv; type: ADME; details: in vivo, read-out: Vdss
[2] = system: Cytochrome P450; experiment: Drug metabolism in human hepatocytes assessed as CYP450-mediated phase-2 glucuronidation/ketone reduction at 4 uM measured after 120 mins by LC-MS/MS analysis; type: ADME, cell-based, Hepatocyte; details: 2 h
[3] = Oral bioavailability in rat at 2.8 umol/kg; type: ADME, organism-based; details: in vivo
[4] = Oral bioavailability in Beagle dog at 4.2 umol/kg; type: ADME, organism-based, Canis lupus familiaris; details: in vivo
[5] = Half life in rat at 2 umol/kg, iv; type: ADME; details: in vivo
[6] = Half life in human at 60 to 1200 mg, po administered as single dose; type: ADME, organism-based; details: in vivo
[7] = Cardiotoxicity in dog assessed as effect on histopathological changes measured up to 28 days during compound dosing; type: toxicity, Canis lupus familiaris; details: in vivo, 672 h
[8] = Cardiotoxicity in conscious telemetered Beagle dog assessed as effect on body temperature at 0.5 to 30 mg/kg administered as single iv infusion for 2 hrs measured up to 48 hrs post dose by telemetry; type: toxicity, organism-based, Canis lupus familiaris; details: in vivo
Summary of the method: (§1)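 Conscious beagle dogs were given the compound by intravenous infusion. Infusion was set to reach a target plasma concentration 100-fold above the predicted free human Cmax at the therapeutic dose, and cardiovascular parameters were recorded.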

[9] = Cardiotoxicity in conscious telemetered Beagle dog assessed as effect on arterial blood pressure at 0.5 to 30 mg/kg administered as single iv infusion for 2 hrs measured up to 48 hrs post dose by telemetry; type: toxicity, organism-based, Canis lupus familiaris; details: in vivo; summary of the method: as §1
[10] = system: Cytochrome P450; experiment: Drug metabolism in human hepatocytes assessed as CYP450-mediated phase-2 glucuronidation/oxidation at 4 uM measured after 120 mins by LC-MS/MS analysis; type: ADME, cell-based, Hepatocyte; details: 2 h
[11] = Oral bioavailability in rat at 2.5 umol/kg; type: ADME, organism-based; details: in vivo
[12] = Cardiotoxicity in conscious telemetered Beagle dog assessed as effect on left ventricular parameters at 0.5 to 30 mg/kg administered as single iv infusion for 2 hrs measured up to 48 hrs post dose by telemetry; type: toxicity, organism-based, Canis lupus familiaris; details: in vivo; summary of the method: as §1
[13] = Cardiotoxicity in conscious telemetered Beagle dog; type: toxicity, Canis lupus familiaris
[14] = molecular target: Bile salt export pump (Homo sapiens, UniProt O95342); experiment: Inhibition of recombinant human BSEP expressed in baculovirus infected Sf21 insect cell vesicles assessed as reduction in NBD-taurocholate uptake by fluorescence assay; type: ADME
Bile salt export pump, sequence (O95342 whole entry, the tested form may be a part): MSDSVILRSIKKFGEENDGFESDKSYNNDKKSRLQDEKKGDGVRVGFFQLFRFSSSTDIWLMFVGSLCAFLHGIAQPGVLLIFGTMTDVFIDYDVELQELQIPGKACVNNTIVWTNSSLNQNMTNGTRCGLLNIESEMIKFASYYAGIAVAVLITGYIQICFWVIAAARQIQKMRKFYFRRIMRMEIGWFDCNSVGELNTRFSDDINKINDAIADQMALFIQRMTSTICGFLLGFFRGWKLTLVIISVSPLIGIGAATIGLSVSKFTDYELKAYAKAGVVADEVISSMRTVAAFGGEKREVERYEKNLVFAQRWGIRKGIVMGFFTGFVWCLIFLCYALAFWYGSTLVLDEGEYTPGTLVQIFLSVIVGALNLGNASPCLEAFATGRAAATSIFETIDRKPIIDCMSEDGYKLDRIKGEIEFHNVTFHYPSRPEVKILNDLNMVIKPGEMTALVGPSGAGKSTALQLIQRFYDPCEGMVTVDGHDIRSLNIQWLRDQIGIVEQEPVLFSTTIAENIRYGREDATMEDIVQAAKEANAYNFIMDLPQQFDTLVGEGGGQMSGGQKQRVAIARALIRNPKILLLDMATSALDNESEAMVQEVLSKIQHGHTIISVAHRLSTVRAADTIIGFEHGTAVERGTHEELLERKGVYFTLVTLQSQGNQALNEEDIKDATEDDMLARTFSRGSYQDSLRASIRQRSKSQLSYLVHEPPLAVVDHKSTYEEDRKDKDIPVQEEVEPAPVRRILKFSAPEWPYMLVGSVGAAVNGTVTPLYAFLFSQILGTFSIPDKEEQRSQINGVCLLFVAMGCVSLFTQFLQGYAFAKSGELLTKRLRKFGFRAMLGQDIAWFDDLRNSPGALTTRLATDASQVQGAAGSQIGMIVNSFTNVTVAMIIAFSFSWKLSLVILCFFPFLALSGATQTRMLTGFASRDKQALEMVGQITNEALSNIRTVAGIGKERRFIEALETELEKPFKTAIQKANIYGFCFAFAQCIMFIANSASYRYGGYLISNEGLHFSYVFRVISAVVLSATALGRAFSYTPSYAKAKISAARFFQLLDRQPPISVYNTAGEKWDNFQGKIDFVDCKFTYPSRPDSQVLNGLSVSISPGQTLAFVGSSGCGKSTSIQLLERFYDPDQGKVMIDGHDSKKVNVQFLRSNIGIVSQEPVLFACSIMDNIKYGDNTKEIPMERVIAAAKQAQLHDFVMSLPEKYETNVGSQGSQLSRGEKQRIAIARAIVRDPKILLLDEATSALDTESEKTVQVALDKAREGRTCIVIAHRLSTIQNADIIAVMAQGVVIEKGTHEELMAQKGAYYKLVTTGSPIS

[15] = Cardiotoxicity in conscious telemetered Beagle dog assessed as effect on lead 2 electrocardiogram at 0.5 to 30 mg/kg administered as single iv infusion for 2 hrs measured up to 48 hrs post dose by telemetry; type: toxicity, organism-based, Canis lupus familiaris; details: in vivo; summary of the method: as §1
[16] = Cardiotoxicity in dog assessed as effect on cardiac function measured up to 28 days during compound dosing; type: toxicity, Canis lupus familiaris; details: in vivo, 672 h
[17] = Cardiotoxicity in rat assessed as effect on histopathological changes measured up to 28 days during compound dosing; type: toxicity; details: in vivo, 672 h
[18] = Cardiotoxicity in rat assessed as effect on cardiac function measured up to 28 days during compound dosing; type: toxicity; details: in vivo, 672 h
[19] = Cardiotoxicity in conscious telemetered Beagle dog assessed as effect on heart rate at 0.5 to 30 mg/kg administered as single iv infusion for 2 hrs measured up to 48 hrs post dose by telemetry; type: toxicity, organism-based, Canis lupus familiaris; details: in vivo; summary of the method: as §1
[20] = molecular target: T1, Prostaglandin G/H synthase 2 (Homo sapiens) (UniProt P35354); experiment: Activity at COX2 in human whole blood assessed as effect on LPS-induced PGE2 production preincubated for 15 mins followed by LPS-stimulation and measured after overnight incubation by EIA; type: tissue-based
T1 sequence (whole entry): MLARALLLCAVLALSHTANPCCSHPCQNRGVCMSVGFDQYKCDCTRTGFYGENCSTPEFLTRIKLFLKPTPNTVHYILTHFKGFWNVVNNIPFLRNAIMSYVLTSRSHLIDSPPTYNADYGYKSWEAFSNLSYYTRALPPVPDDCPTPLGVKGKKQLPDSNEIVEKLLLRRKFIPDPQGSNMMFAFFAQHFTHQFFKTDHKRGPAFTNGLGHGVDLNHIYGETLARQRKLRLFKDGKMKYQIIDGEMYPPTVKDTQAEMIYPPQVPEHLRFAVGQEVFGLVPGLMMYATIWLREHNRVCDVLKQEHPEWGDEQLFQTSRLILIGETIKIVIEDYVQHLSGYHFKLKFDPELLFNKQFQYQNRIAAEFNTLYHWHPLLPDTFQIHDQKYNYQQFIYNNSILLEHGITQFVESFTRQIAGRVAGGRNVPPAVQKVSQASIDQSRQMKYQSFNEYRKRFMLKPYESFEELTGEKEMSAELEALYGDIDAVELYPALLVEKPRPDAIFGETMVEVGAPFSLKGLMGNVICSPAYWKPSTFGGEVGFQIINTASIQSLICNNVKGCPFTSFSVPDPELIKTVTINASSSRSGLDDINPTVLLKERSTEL

[21] = Volume of distribution at steady state in Beagle dog at 1 umol/kg, iv; type: ADME, Canis lupus familiaris; details: in vivo, read-out: Vdss
[22] = Half life in Beagle dog at 1 umol/kg, iv; type: ADME, Canis lupus familiaris; details: in vivo
[23] = organism: Homo sapiens; experiment: Selectivity ratio of compound effect on activity at COX1 in human whole blood to IC50 for FLAP in human whole blood
[24] = molecular target: Prostaglandin G/H synthase 1 (Homo sapiens) (UniProt P23219); experiment: Activity at COX1 in human whole blood assessed as effect on […] production by EIA; type: tissue-based
Prostaglandin G/H synthase 1 (Homo sapiens), sequence (P23219 whole entry): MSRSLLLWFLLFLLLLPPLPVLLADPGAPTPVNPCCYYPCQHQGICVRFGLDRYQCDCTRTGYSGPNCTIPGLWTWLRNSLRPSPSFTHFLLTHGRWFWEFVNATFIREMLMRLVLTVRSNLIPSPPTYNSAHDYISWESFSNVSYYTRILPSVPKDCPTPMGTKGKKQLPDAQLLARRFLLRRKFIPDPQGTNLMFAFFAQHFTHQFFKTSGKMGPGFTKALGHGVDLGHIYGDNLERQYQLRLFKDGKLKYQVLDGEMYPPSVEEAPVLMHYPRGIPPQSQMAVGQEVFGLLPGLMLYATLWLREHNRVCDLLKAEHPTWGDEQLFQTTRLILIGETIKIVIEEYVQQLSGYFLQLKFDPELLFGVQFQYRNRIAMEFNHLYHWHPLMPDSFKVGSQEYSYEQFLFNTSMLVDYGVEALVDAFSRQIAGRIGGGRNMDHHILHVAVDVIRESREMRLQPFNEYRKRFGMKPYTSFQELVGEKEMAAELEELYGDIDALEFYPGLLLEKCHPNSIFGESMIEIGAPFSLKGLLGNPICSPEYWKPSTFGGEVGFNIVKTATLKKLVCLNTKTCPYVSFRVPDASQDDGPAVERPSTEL

[25] = Clearance in Beagle dog at 1 umol/kg, iv; type: ADME, Canis lupus familiaris; details: in vivo
[26] = Oral bioavailability in rat at 2 umol/kg; type: ADME, organism-based; details: in vivo
[27] = system: THP-1; experiment: Cytotoxicity against human THP1 cells assessed as reduction in cell viability measured after 48 hrs by resazurin assay; type: cell-based; details: THP-1, 48 h
[28] = molecular target: T2, Arachidonate 5-lipoxygenase-activating protein (Homo sapiens) (UniProt P20292); experiment: Inhibition of FLAP in human whole blood assessed as reduction in calcium ionophore-stimulated LTB4 production preincubated for 4 hrs followed by calcium ionophore stimulation and measured after 20 mins by EIA; type: tissue-based
T2 sequence (whole entry): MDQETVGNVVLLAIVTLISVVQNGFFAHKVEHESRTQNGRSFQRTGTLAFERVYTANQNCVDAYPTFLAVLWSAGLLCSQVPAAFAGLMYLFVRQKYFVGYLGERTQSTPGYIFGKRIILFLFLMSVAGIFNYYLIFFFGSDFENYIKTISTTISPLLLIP
Summary of the method: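 Fresh human whole blood was incubated with compound for 4 h, then stimulated with calcium ionophore, and LTB4 production was measured as the 5-LO pathway read-out. IC50 was also converted to a free value: IC50 × (Fu/100), where Fu = 100 − human plasma protein binding (%).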

[29] = molecular target: T3, Arachidonate 5-lipoxygenase-activating protein (Homo sapiens, UniProt P20292); experiment: Inhibition of [3H]MK0591 binding to human FLAP expressed in […] cell membranes measured after 60 to 80 mins by microbeta scintillation counting method
T3 sequence (P20292 whole entry): T2 sequence (whole entry)

[30] = organism: Homo sapiens; experiment: Selectivity ratio of compound effect on activity at COX2 in human whole blood to IC50 for FLAP in human whole blood

Vd [1]: 1.3 L/kg
Drug metabolism [2]: Metabolite_Detected
bioavailability [3]: 14%
bioavailability [4]: 65%
half-life [5]: 174 min
Structure (SMILES): Cc1cc(-c2ccc(C(=O)[C@@H]3CCCC[C@H]3C(=O)Nc3cnn(C)c3S(N)(=O)=O)cc2)[nH]n1

half-life [6]: 720 min
Drug metabolism [10]: Metabolite_Detected
bioavailability [11]: 14%
Structure (SMILES): Cc1cc(-c2ccc(C(=O)[C@@H]3CCCC[C@H]3C(=O)Nc3cnn4c3C(=O)NCC4)cc2)[nH]n1
Activity [7]: Non-Toxic
Activity [8]: Non-Toxic
Activity [9]: Non-Toxic
Activity [12]: Non-Toxic
Activity [13]: Non-Toxic
IC50 [14]: 74 to 340 µM
Activity [15]: Non-Toxic
Activity [16]: Non-Toxic
Activity [17]: Non-Toxic
Activity [18]: Non-Toxic
Activity [19]: Non-Toxic

Activity [20]: inactive
Vd [21]: 0.4 L/kg
half-life [22]: 420 min
Selectivity ratio [23]: > 100
Activity [24]: inactive
clearance [25]: 2 mL/min/kg
bioavailability [26]: 12%
fIC50 [28]: 1.6 nM
IC50 [29]: 5.8 nM
Selectivity ratio [30]: > 100
Structure (SMILES): Cc1cc(-c2ccc(C(=O)[C@@H]3CCCC[C@H]3C(=O)Nc3cnn(C)c3C(=O)NOC(C)(C)C)cc2)[nH]n1
IC50 [27]: > 250 µM
